From ChEMBL document CHEMBL4382271, “Eucalypglobulusals A-J, Formyl-Phloroglucinol-Terpene Meroterpenoids from Eucalyptus globulus Fruits” (J Nat Prod, 2018)
Activity calls are given as the source filed them. The calls are words filed in the database; no cut-off is given here.

What was measured:
[1] = target: T1, DNA topoisomerase I (Bos taurus) (UniProt F1MN93); assay: Inhibition of calf thymus topoisomerase-1-mediated supercoiled pBR322 DNA relaxation at 50 uM after 30 mins by agarose gel electrophoresis assay relative to control
T1 sequence (whole entry): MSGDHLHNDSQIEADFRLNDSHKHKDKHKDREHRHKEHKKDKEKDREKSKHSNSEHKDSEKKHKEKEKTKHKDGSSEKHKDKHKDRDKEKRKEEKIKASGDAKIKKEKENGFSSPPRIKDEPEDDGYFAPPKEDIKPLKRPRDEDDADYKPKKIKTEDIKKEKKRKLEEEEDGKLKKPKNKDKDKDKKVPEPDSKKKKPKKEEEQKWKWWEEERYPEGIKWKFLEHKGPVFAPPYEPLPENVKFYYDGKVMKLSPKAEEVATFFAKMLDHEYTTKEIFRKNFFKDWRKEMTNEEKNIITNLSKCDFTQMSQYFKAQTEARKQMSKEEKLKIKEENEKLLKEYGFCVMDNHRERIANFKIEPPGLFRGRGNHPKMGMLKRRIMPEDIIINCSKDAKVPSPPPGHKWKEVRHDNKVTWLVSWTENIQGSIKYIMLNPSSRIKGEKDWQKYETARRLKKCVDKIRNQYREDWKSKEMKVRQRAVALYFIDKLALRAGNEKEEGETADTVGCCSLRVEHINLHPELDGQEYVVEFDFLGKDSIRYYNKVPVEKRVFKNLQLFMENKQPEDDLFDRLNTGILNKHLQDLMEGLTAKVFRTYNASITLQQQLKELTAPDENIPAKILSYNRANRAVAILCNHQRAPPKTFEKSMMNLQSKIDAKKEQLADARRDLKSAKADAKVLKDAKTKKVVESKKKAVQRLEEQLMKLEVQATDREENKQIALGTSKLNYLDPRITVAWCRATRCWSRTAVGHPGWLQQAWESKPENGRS
How it was run: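 Top1-mediated plasmid relaxation run at 50 μM test concentration. Camptothecin (CPT) was included as reference inhibitor. Inhibition was expressed as percentage ranges from gel band intensities.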

[2] = test system: DU-145; assay: Cytotoxicity against human DU145 cells by MTT assay; type: functional, cell-based
[3] = test system: Huh-7; assay: Cytotoxicity against human HuH7 cells by MTT assay; type: functional, cell-based
[4] = test system: A549; assay: Cytotoxicity against human A549 cells by MTT assay; type: functional, cell-based
[5] = test system: CCRF-CEM; assay: Cytotoxicity against human CCRF-CEM cells by MTT assay; type: functional, cell-based
[6] = test system: HCT-116; assay: Cytotoxicity against human HCT116 cells by MTT assay; type: functional, cell-based
[7] = target: T1, DNA topoisomerase I (Bos taurus); assay: Inhibition of calf thymus topoisomerase-1-mediated relaxed pBR322 DNA unwinding at 25 uM preincubated with DNA for 10 mins followed by enzyme addition and measured after 30 mins by agarose gel electrophoresis assay
How it was run: (§1)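 Top1-mediated unwinding assay with ethidium bromide, a DNA intercalator, as positive control. It tests whether compounds unwind DNA by intercalation.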

[8] = target: T1, DNA topoisomerase I (Bos taurus); assay: Inhibition of calf thymus topoisomerase-1-mediated supercoiled pBR322 DNA unwinding at 25 uM preincubated with DNA for 10 mins followed by enzyme addition and measured after 30 mins by agarose gel electrophoresis assay; how it was run: as §1
[9] = target: T1, DNA topoisomerase I (Bos taurus); assay: Inhibition of calf thymus topoisomerase-1 assessed as reduction in cleavage complex formation by measuring decrease in nicked form DNA using supercoiled pBR322 DNA as substrate after 30 mins by agarose gel electrophoresis assay

Compound	inhibition [1] [%]	IC50 [2] [µM]	IC50 [3] [µM]	IC50 [4] [µM]	IC50 [5] [µM]	IC50 [6] [µM]	inhibition [7]	inhibition [8]	inhibition [9]
C=C1/C=C/[C@H](C(C)(C)O)C[C@H]2[C@@H](CC(C)C)c3c(O)c(C=O)c(O)c(C=O)c3O[C@]2(C)CCC1	60 to 89	> 10	> 10	> 10	3.3	> 10	–	–	–
CC(C)CC(=O)c1c(O)c(C=O)c(O)c(C[C@@]2(C)CC[C@@H]3[C@@H]2[C@H]2[C@@H](CC[C@@]3(C)O)C2(C)C)c1O [EUCALYPTIN A]	> 90	8.9	> 10	4.9	> 10	9.6	–	–	–
CC[C@@]1(O)C(=O)OCc2c1cc1n(c2=O)Cc2cc3ccccc3nc2-1 [CAMPTOTHECIN]	> 90	0.016	0.0023	0.04	0.002	0.013	–	–	–
COc1cc([C@@H]2c3cc4c(cc3[C@@H](O[C@@H]3O[C@@H]5CO[C@@H](C)O[C@H]5[C@H](O)[C@H]3O)[C@H]3COC(=O)[C@H]23)OCO4)cc(OC)c1O [ETOPOSIDE]	–	> 10	7.4	> 10	1.1	> 10	–	–	–
C=C(C)[C@@H]1C=C2[C@@H](C)CC[C@@H](Cc3c(O)c(C=O)c(O)c(C(=O)CC(C)C)c3O)[C@]2(C)CC1	> 90	> 10	> 10	5.2	> 10	9.6	–	–	–
CC(C)CC(=O)c1c(O)c(C=O)c(O)c(C[C@@]2(C)CC[C@H]3C2=C[C@H](C(C)(C)O)CC[C@H]3C)c1O	> 90	> 10	> 10	5.3	6.9	> 10	–	–	–
CC(C)C[C@@H](c1c(O)c(C=O)c(O)c(C=O)c1O)[C@@]1(C)CC[C@@H]2[C@@H]1[C@H]1[C@@H](CC[C@@]2(C)O)C1(C)C	–	–	–	–	–	–	inactive	inactive	–
CC(=O)[C@@]12C=C(C(C)C)CC[C@@]1(C)[C@H]([C@@H](CC(C)C)c1c(O)c(C=O)c(O)c(C=O)c1O)C[C@H]2O	–	–	–	–	–	–	inactive	inactive	Dose-dependent effect
CC[n+]1c(-c2ccccc2)c2cc(N)ccc2c2ccc(N)cc21	–	–	–	–	–	–	Active	Active	–
